Assay results of several laboratories.
Compare with care: the assays were run in different laboratories. pEC50, pIC50: −log10 of the molar value. Converted amounts (≈) assume the structure as drawn.

CC(=O)ON=C1C=CC(=C(C#N)c2ccccc2)C=C1
MIC (Pichia kudriavzevii; microbial growth, broth dilution; ATCC14243; 48 h): 16 µg/mL (≈ 60.5 µM)

Clc1ccc(COC(Cn2ccnc2)c2ccc(Cl)cc2Cl)c(Cl)c1 (centres unmarked)
MIC80 (Pichia kudriavzevii; microbial growth, broth dilution): 0.5 µg/mL (≈ 1.2 µM)

CC(C)c1ccc(/C=C2\N=C(SCC(=O)O)N(c3ccccc3)C2=O)cc1
MIC (Fusarium solani; microbial growth, broth dilution): 12 µg/mL (≈ 31.5 µM)

O=C(Nc1ccc(F)cc1)c1ccc(COC(Cn2ccnc2)c2ccc(Cl)cc2Cl)cc1 (centres unmarked)
MIC80 (Pichia kudriavzevii; microbial growth, broth dilution): 0.06 µg/mL (≈ 0.124 µM)

CC1=C(Cn2cc([Si](C)(C)C)nn2)C(=O)c2ccccc2C1=O
pIC50 (Schistosoma mansoni; parasite growth; 72 h, larva): 5.80

COc1ccc(NC(=O)c2ccc(COC(Cn3ccnc3)c3ccc(Cl)cc3Cl)cc2)cc1 (centres unmarked)
MIC80 (Pichia kudriavzevii; microbial growth, broth dilution): 0.125 µg/mL (≈ 0.252 µM)

N#CC(=C1C=CC(=NOC(=O)OCc2ccccc2)C=C1)c1ccccc1
MIC (Pichia kudriavzevii; microbial growth, broth dilution; ATCC14243; 48 h): 128 µg/mL (≈ 359 µM)

Cc1ccc(NC(=O)c2ccc(COC(Cn3ccnc3)c3ccc(Cl)cc3Cl)cc2)cc1 (centres unmarked)
MIC80 (Pichia kudriavzevii; microbial growth, broth dilution): 0.125 µg/mL (≈ 0.26 µM)

CCON=C1C=CC(=C(C#N)c2ccccc2)C=C1
MIC (Pichia kudriavzevii; microbial growth, broth dilution; ATCC14243; 48 h): 256 µg/mL (≈ 1020 µM)

O=C(Nc1cccc(F)c1)c1ccc(COC(Cn2ccnc2)c2ccc(Cl)cc2Cl)cc1 (centres unmarked)
MIC80 (Pichia kudriavzevii; microbial growth, broth dilution): 0.25 µg/mL (≈ 0.516 µM)

CC1=C(Cc2cn(CCO)nn2)C(=O)c2ccccc2C1=O
pIC50 (Schistosoma mansoni; parasite growth; 72 h, larva): 5.84

COc1cc(NC(=O)Cn2ccc3ccc(-c4nnc(C)o4)cc32)cc(OC)c1OC
pEC50 (Plasmodium knowlesi; parasite growth, SYBR Green; 30 h, blood stage): 6.18 to 6.70

CC1=C(Cn2cc(CN3CCN(C(=O)OC(C)(C)C)CC3)nn2)C(=O)c2ccccc2C1=O
pIC50 (Schistosoma mansoni; parasite growth; 72 h, larva): 5.82

C#CCOC(=O)ON=C1C=CC(=C(C#N)c2ccccc2)C=C1
MIC (Pichia kudriavzevii; microbial growth, broth dilution; ATCC14243; 48 h): 16 µg/mL (≈ 52.6 µM)

CC1=C(Cn2cc(COC3COC3)nn2)C(=O)c2ccccc2C1=O
pIC50 (Schistosoma mansoni; parasite growth; 72 h, larva): 5.97

C#CCON=C1C=CC(=C(C#N)c2ccccc2)C=C1
MIC (Pichia kudriavzevii; microbial growth, broth dilution; ATCC14243; 48 h): 32 µg/mL (≈ 123 µM)

CC1=C(Cn2cc(CO)nn2)C(=O)c2ccccc2C1=O
pIC50 (Schistosoma mansoni; parasite growth; 72 h, larva): 5.98

O=C(Nc1ccc(Br)cc1)c1ccc(COC(Cn2ccnc2)c2ccc(Cl)cc2Cl)cc1 (centres unmarked)
MIC80 (Pichia kudriavzevii; microbial growth, broth dilution): 0.06 µg/mL (≈ 0.11 µM)

CCn1c(=O)c(-c2cc[nH]n2)cc2c(C)nc(N)nc21
pIC50 (Enterovirus A; viral replication, inhibitor, qPCR; RD, EV71): 6.80

CC1=C(Cn2cc(CN3CCNCC3)nn2)C(=O)c2ccccc2C1=O
pIC50 (Schistosoma mansoni; parasite growth; 72 h, larva): 6.03

C=CC(=O)ON=C1C=CC(=C(C#N)c2ccccc2)C=C1
MIC (Pichia kudriavzevii; microbial growth, broth dilution; ATCC14243; 48 h): 16 µg/mL (≈ 57.9 µM)

CC1=C(Cn2ccnc2[N+](=O)[O-])C(=O)c2ccccc2C1=O
pIC50 (Schistosoma mansoni; parasite growth; 72 h, larva): 5.99

O=C(Nc1cccc(Br)c1)c1ccc(COC(Cn2ccnc2)c2ccc(Cl)cc2Cl)cc1 (centres unmarked)
MIC80 (Pichia kudriavzevii; microbial growth, broth dilution): 0.06 µg/mL (≈ 0.11 µM)
